Screening results deposited in PubChem by Broad Institute.
Shown are actives, neighbours in structure and some others; about 3.1% of the full set was active somewhere.
FGF22 binding: FGF22 (human) thermal shift binding; Q9HCT0; recombinant FGF22 thermal shift, SYPRO orange fluorescence; percent of sucrose octasulfate shift, DMSO zero; activity (Tm shift, normalised), % at 9.99 µM; actives 1.5% (n = 340,000); AID 651658;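 active = mean Tm shift, scaled 0 neutral to 100 positive control, at about 1.3% or above, every replicate too, limit read from the data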
Target sequence (Q9HCT0 whole entry, looked up): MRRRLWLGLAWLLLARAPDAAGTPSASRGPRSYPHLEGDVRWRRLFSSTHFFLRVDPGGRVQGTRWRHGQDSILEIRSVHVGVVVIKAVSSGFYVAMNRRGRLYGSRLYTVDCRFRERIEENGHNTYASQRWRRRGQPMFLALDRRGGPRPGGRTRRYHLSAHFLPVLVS
HIV Env fusion: HIV envelope-mediated fusion inhibition | HeLa-JRFL Env/CEM21 cell fusion, luciferase | AID 651610 | actives 1.1% (n = 360,000) | inhibition, % at 12.3 µM;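 active = mean replicate inhibition score of at least 50 and every replicate individually at or above 50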
FN deposit inh: fibronectin deposition inhibition. AH1F fibroblasts, Alexa488-fibronectin deposition fluorescence, overnight. inhibition, % at 12.6 µM. actives 0.086% (n = 350,000). AID 743247;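 active = mean inhibition across replicates of 30% or more, regardless of how many single replicates reach that level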
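Schedule: 1 h cell adhesion before compound, then overnight fibronectin incubation; test system: AH1F fibroblast monolayer depositing Alexa488-labelled fibronectin into matrix; quantity: 10000 AH1F cells per well; probe or stimulus: fluorescent fibronectin at 24 nM final; signal: fluorescence, ex 485 nm, em 525 nm; evaluation: percent inhibition as loss of matrix-bound fibronectin fluorescence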
PGC1a acetyl inh: PGC1a acetylation modulation, inhibitor mode | actives 0.17% (n = 350,000) | inhibition, % at 15.6 µM | U2OS PGC1a acetylation, AlphaScreen anti-acetyl-lysine; with virally co-expressed GCN5 acetyltransferase;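 active = every replicate shows inhibition of at least 40%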
EWS-Fli block: inhibitors of EWS/Fli oncoprotein transcriptional activity | A673 NR0B1-luciferase reporter, viability-normalised | inhibition, % at 12.6 µM | actives 0.67% (n = 350,000) | AID 651661;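 active = mean inhibition of at least 50% after viability correction, with every replicate also passing that limit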;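 also: firefly luciferase signal divided by Alamar Blue viability fluorescence both relative to DMSO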
PAX8 inh HTS: lowers PAX8-driven luciferase in RMG-I cells. AID 652154. RMG-I TPO-luciferase reporter, SteadyGlo, 24 h. actives 1.2% (n = 360,000). inhibition, % at 12.6 µM;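 active = mean replicate inhibition at least 60% with every replicate also reaching 60%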;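 also: luciferase light reporting Pax8 driven TPO promoter activity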
Each line names hits and unclear results; the compound was inactive in the other large screens; [ ] = another dose, or the depositor's remark.

Nc1ccccc1C#CC(=O)c1ccccc1	EWS-Fli block 66.5 (no result: PGC1a acetyl inh)
C[C@H](CO)N1C[C@H](C)[C@@H](CN(C)C(=O)Nc2ccc(F)cc2)Oc2cc(-c3ccc(F)cc3)ccc2S1(=O)=O	none (no result: FGF22 binding, PAX8 inh HTS)
CNC(=O)c1nnsc1S(=O)c1ccc(Cl)cc1 (stereo unspecified)	none (no result: FN deposit inh)
Cc1ccc2c(c1)[C@H]1[C@H](CO2)[C@H](c2ccccc2)[C@]2(C)C(=O)N(Cc3ccc(Cl)cc3)CC(=O)N12	HIV Env fusion 65 (no result: PGC1a acetyl inh)
CCc1cccc(NC(=O)C2CCN(S(=O)(=O)c3ccc4c(c3)CC(C)N4C(C)=O)CC2)c1 (stereo unspecified)	HIV Env fusion 68.0
Nc1cc(=O)[nH]n1C1CCCCC1	FGF22 binding 43.0
CCN(CC)S(=O)(=O)c1cccc(NC(=O)CC2CCCC2)c1	none
CCCNC(=O)c1nnsc1S(=O)c1ccc(Cl)cc1 (stereo unspecified)	PAX8 inh HTS 79.2 (no result: FN deposit inh)
CC(C)NC(=O)N(C)C[C@H]1Oc2ncc(-c3ccccc3F)cc2C(=O)N([C@H](C)CO)C[C@@H]1C	none (no result: FN deposit inh, PAX8 inh HTS)
COc1ccc(-n2cnnc2SCC(=O)N2CCN(c3ccccc3)CC2)cc1	none (no result: FGF22 binding, HIV Env fusion, FN deposit inh, EWS-Fli block, PAX8 inh HTS)
O=C(C[C@@H]1C=C[C@@H](NC(=O)Nc2ccc3c(c2)OCO3)[C@@H](CO)O1)NCc1ccc(F)cc1	none (no result: FN deposit inh)
C[C@@H]1CCCCO[C@@H](CN(C)Cc2ccc(Cl)c(Cl)c2)[C@@H](C)CN([C@@H](C)CO)C(=O)c2cc(NS(=O)(=O)c3cccs3)ccc2O1	none
C[C@@H]1CCCCO[C@@H](CN(C)Cc2ccc(C(F)(F)F)cc2)[C@H](C)CN([C@H](C)CO)C(=O)c2cc(NC(=O)Cc3ccccc3)ccc2O1	PAX8 inh HTS 90.7 (no result: FN deposit inh)
COc1ccccc1-c1cn(CC[C@@H]2CC[C@@H](NC(=O)C3CC3)[C@H](CO)O2)nn1	none
CCn1cc(CN2N=C(C)CC2c2ccccc2)c(C)n1 (stereo unspecified)	FGF22 binding 44 (no result: PGC1a acetyl inh)
CCC(=O)N1c2ccc(S(=O)(=O)N3CCN(c4ccc([N+](=O)[O-])cc4)CC3)cc2CC1C (stereo unspecified)	PAX8 inh HTS 68.4 (no result: PGC1a acetyl inh)
CC(/C=N/NC(=O)c1ccncc1)=C\c1ccccc1	none (no result: HIV Env fusion, FN deposit inh, PAX8 inh HTS)
Cc1ccc(S(=O)(=O)N2CCC(=O)N(CCOCc3ccc(C(F)(F)F)cc3)CC2)cc1	HIV Env fusion 69 (no result: PGC1a acetyl inh)
C=C1C(=O)OC2C=C(CO)C3OC3C3OC3(C)CC(OC(=O)/C(=C/C)COC(C)=O)C12 (stereo unspecified)	PAX8 inh HTS 83.0
CCN(CC(O)CON=C1c2ccccc2-c2ccccc21)S(=O)(=O)c1ccc(Cl)cc1 (stereo unspecified)	HIV Env fusion 76.8 (no result: FGF22 binding, FN deposit inh, PGC1a acetyl inh, EWS-Fli block)
CC(C)(C)c1ccc(C(CC(=O)O)NC(=O)c2ccccc2F)cc1 (stereo unspecified)	FGF22 binding 42.9, HIV Env fusion inconclusive
Cc1ccccc1N(C(=O)Cc1c[nH]c2ccccc12)C(C(=O)NC1CCCCC1)c1ccco1 (stereo unspecified)	none (no result: FGF22 binding, PGC1a acetyl inh, EWS-Fli block)
CCCC(=O)Nc1ccc(NC(=O)c2cccs2)cn1	none (no result: FGF22 binding, EWS-Fli block)
COC(=O)C[C@@H]1CC[C@H]2[C@H](COc3ccc(NC(=O)c4cccc(OC)c4)cc3C(=O)N2C)O1	none
C[C@@H]1CCCCO[C@@H](CN(C)CC2CCCCC2)[C@H](C)CN([C@@H](C)CO)C(=O)c2cc(NC(=O)CCC(F)(F)F)ccc2O1	none (no result: FN deposit inh)
O=[N+]([O-])c1ccc(C=NNC(=S)Nc2ccc(F)cc2)cc1	FGF22 binding 44 (no result: HIV Env fusion)
COc1ccc(-c2cnc3c(NC(C)=O)cc(-c4cc(F)ccc4OC)cn23)cc1OC	EWS-Fli block 54
CCC(=O)N1CCc2cc(Br)cc(S(=O)(=O)N(C)c3ccc(OC)cc3OC)c21	FGF22 binding 43.1
Cc1cc(C)c(S(=O)(=O)N2CCN(C(=O)c3cccs3)CC2)c(C)c1	FGF22 binding 43.2 (no result: PGC1a acetyl inh)
CC(C)[C@H](NC(=O)c1ccccc1)C(=O)OCC(=O)c1ccc2c(c1)NC(=O)CO2	none (no result: FGF22 binding, FN deposit inh, EWS-Fli block)
